For 15 compounds, GI50 and Cleavage results are on record in ChEMBL document CHEMBL1140328, “Synthesis and mechanism of action studies of a series of norindenoisoquinoline topoisomerase I poisons reveal an inhibitor with a flipped orientation in the ternary DNA-enzyme-inhibitor complex as determined by X-ray crystallographic analysis” (2005).

Assay [1] is described as follows: Concentration required to inhibit the growth of human Renal SN12C cells. The class given is functional. In a few lines:
(§1)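 NCI screen of about 55 human cancer cell lines; GI50 per cell line over a test range of 10⁻⁸ to 10⁻⁴ M. Mean graph midpoint is the average GI50 across all lines tested, with values outside the range set to 10⁻⁸ or 10⁻⁴ M.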

Assay [2] can be described thus: Concentration required to inhibit the growth of human Breast MDA-MB-435 cells. The class given is functional. In a few lines: as §1
Assay [3] can be described thus: Concentration required to inhibit the growth of human Prostate DU-145 cells. The class given is functional. In a few lines:
as §1

A short description of assay [4]: Concentration required to inhibit the growth of human Ovarian OVCAR cells. The class given is functional. In a few lines:
as §1

A short description of assay [5]: Concentration required to inhibit the growth of human Colon […] cells. The class given is functional. The method in brief:
as §1

Assay [6] is described as follows: Concentration required to inhibit the growth of human Melanoma UACC-62 cells. The class given is functional. The method in brief:
as §1

Assay [7] can be described thus: Concentration required to inhibit the growth of human Lung HOP-62 cells. The class given is functional. In a few lines: as §1
Assay [8] concerns the target T1, DNA topoisomerase 1 (Homo sapiens) (UniProt P11387).
T1 sequence (whole entry): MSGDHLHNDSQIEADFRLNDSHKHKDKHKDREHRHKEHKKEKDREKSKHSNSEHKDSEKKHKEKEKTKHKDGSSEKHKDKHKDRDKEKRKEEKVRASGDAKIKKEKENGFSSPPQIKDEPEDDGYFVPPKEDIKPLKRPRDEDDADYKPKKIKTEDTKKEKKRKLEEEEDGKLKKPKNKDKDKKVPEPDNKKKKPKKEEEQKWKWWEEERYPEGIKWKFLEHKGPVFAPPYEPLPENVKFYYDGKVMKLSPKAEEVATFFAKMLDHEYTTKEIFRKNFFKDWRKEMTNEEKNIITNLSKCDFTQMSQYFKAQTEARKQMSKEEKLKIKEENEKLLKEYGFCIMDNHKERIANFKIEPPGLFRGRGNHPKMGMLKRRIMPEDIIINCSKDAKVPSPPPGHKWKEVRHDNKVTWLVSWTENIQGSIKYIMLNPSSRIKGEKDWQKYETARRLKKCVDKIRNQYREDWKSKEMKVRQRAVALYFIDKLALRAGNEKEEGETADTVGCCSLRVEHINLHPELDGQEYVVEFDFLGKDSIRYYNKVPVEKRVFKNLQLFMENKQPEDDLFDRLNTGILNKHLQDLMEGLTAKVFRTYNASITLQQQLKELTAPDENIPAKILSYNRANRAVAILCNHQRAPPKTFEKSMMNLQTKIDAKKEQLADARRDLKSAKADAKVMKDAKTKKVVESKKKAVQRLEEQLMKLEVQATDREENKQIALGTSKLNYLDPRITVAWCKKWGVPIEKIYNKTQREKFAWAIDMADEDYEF
As to the kind of experiment: Topoisomerase-I mediated DNA Cleavage activity at 30 degree C for 30 min relative to NSC 314622; Range = 25-75%.

A short description of assay [9]: Concentration required to inhibit the growth of human OvarianOVCAR cells. The class given is functional. In a few lines: as §1
Assay [10] can be described thus: Concentration required to inhibit the growth of human CNSSF-539 cells. The class given is functional. In a few lines: as §1
The nature of assay [11]: Concentration required to inhibit the growth of human prostate DU-145 cells. The class given is functional. In a few lines: as §1
The nature of assay [12]: Concentration required to inhibit the growth of human ProstateDU-145 cells. The class given is functional. The note with it: DU-145. The method in brief: as §1
Assay [13] can be described thus: Concentration required to inhibit the growth of human LungHOP-62 cells. The class given is functional. The method in brief:
(§2)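 Assayed in the National Cancer Institute screen, a panel of approximately 55 human cancer cell lines. Compounds were tested over a concentration range of 10⁻⁸ to 10⁻⁴ molar, and growth inhibition was expressed as GI₅₀ for each cell line.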

Assay [14] in a line: Concentration required to inhibit the growth of human ColonHCT-11 cells. The class given is functional. The method in brief: as §2
Assay [15] addresses T1, DNA topoisomerase 1 (Homo sapiens). Put plainly: Topoisomerase-I mediated DNA Cleavage activity at 30 degree C for 30 min relative to NSC 314622; Range = 75-175%.

As for `COc1cc2c(c(OC)c1OC)-c1ncc3cc4c(cc3c1C2)OCO4`, the 50% growth inhibitory concentration (GI50) turned out to be 13.4 µM in [1]; 13.2 µM in assay [2]; 23.2 µM in [3]; 15.5 µM in [4]; 18.8 µM in assay [5]; 19.3 µM in [6]. In assay [7], this compound came in with a concentration for 50% growth inhibition (GI50) of 21.7 µM.
Consider `COc1cc2c3c(n(C)c(=O)c2cc1OC)-c1cc2c(cc1C3=O)OCO2`, for which the GI50 in assay [1] turned out to be 68 µM; in assay [2], 96 µM; in assay [3], 37 µM; in assay [4] it was 73 µM; in assay [5] it was 35 µM; in [6], 4.2 µM. For the same compound, in assay [7], it took 1.3 µM to inhibit growth by half (GI50). In assay [8], this compound registered a Cleavage of 75%.
Regarding `COc1ccc(OC)c2c3c(ncc12)-c1cc2c(cc1C3)OCO2`, the GI50 in [1] is over 100 µM; in assay [2], over 100 µM; in [3], 48.4 µM; in assay [4], 26.9 µM; in assay [5], 0.249 µM; in assay [6], over 100 µM. The same compound had a GI50 in assay [7] of under 0.01 µM. Further, the Cleavage in assay [8] was 75%.
Regarding `COc1cc2c(c(OC)c1OC)-c1ncc3cc(OC)c(OC)c(OC)c3c1C2`, the concentration for 50% growth inhibition (GI50) in assay [1] was found to be 17.6 µM; in [2], 20.8 µM; in assay [3], 26.6 µM; in [5], 33.5 µM; in assay [6], 17.4 µM; in assay [7] it was 35.4 µM. Moreover, the GI50 in [9] came out at 19.1 µM.
Turning to `COc1cc2c(cc1OC)-c1ncc3cc(OC)c(OC)cc3c1C2`, the GI50 in assay [1], in [2], in assay [3], in [4], in [10] and in assay [5] was over 50 µM each time. The compound also showed a 50% growth inhibitory concentration (GI50) in assay [6] of over 50 µM. Besides, the Cleavage in assay [8] came to 75%.
Take `COc1cc2c(cc1OC)-c1ncc3c(OC)ccc(OC)c3c1C2`: the GI50 amounted to 14.8 µM in assay [1]; 23.4 µM in assay [2]; 28.1 µM in assay [3]; 15.4 µM in assay [4]; 14 µM in assay [10]; 17.8 µM in assay [5]. The GI50 is 18 µM in assay [6] and 21.4 µM in assay [7].
Take `COc1cc2c3c(ncc2c(OC)c1OC)-c1cc2c(cc1C3)OCO2`: the GI50 was over 100 µM in assay [2], 22.1 µM in assay [5] and 26.9 µM in [11]. In addition, the Cleavage in assay [8] stood at 75%.
Turning to `c1c2c(cc3c1OCO3)-c1ncc3cc4c(cc3c1C2)OCO4`, the GI50 in assay [1] is 0.0414 µM; in [2], under 0.01 µM; in assay [4], 0.0232 µM; in assay [10], 0.598 µM; in assay [5], 0.283 µM; in [6], 0.19 µM. Moreover, halving of growth in [7] (GI50) required 0.227 µM. The compound also registered a Cleavage in assay [8] of 75%.
Regarding `COc1cc2cnc3c(c2c(OC)c1OC)Cc1cc2c(cc1-3)OCO2`, the GI50 is over 100 µM in [12]; 0.602 µM in assay [1]; 0.178 µM in assay [2]; 0.403 µM in assay [4]; 0.869 µM in assay [10]; 0.0694 µM in assay [5]. The GI50 was 0.439 µM in [6] and 0.234 µM in assay [7]. For the same compound, the Cleavage in assay [8] was found to be 75%.
As to `COc1cc2c(cc1OC)-c1ncc3c(OC)c(OC)c(OC)cc3c1C2`, the GI50 in assay [4] came to 0.529 µM; in assay [5], 8.81 µM; in assay [6], 3.84 µM; in [7] it was 16 µM. In addition, the Cleavage in [8] was 75%.
As to `CC[C@@]1(O)C(=O)OCc2c1cc1n(c2=O)Cc2cc3ccccc3nc2-1` [CAMPTOTHECIN], the GI50 in [13] amounted to 0.01 µM; in assay [14], 0.03 µM; in assay [10], 0.01 µM; in [9], 0.22 µM.
In turn, `COc1cc2c(cc1OC)-c1ncc3cc4c(cc3c1C2)OCO4` yielded a Cleavage in [15] of 175%. The GI50 in assay [1] is over 100 µM; in assay [2] it was 63.4 µM; in assay [3], 25.3 µM; in assay [4] it was 61.2 µM; in assay [10], 23.4 µM; in assay [5], 11.1 µM. In [6], the 50% growth inhibitory concentration (GI50) was over 100 µM.
For `COc1cc2c(c(OC)c1OC)-c1ncc3c(OC)c(OC)c(OC)cc3c1C2`, the GI50 in [1] was determined as 20.3 µM; in [2], 23 µM; in [3] it was 29.6 µM; in [4], 21.5 µM; in assay [5], 27.8 µM; in assay [6] it was 21.1 µM. This compound also had a concentration for 50% growth inhibition (GI50) in [7] of 28.5 µM. In assay [8], this compound displayed a Cleavage of 75%.
In the case of `COc1cc2cnc3c(c2cc1OC)Cc1cc2c(cc1-3)OCO2`, the Cleavage in assay [15] turned out to be 175%. The 50% growth inhibitory concentration (GI50) in [1] is over 100 µM; in assay [2], under 0.01 µM; in assay [3], 0.0281 µM; in [10], under 0.01 µM; in assay [5], over 100 µM; in [6] it was under 0.01 µM. The same compound gave a concentration for 50% growth inhibition (GI50) in assay [7] of 0.0721 µM.
On to `COc1cc2c(cc1OC)-c1ncc3cc(OC)c(OC)c(OC)c3c1C2`, for which the concentration for 50% growth inhibition (GI50) came out at 14.4 µM in assay [1]; 16.2 µM in [2]; 21.7 µM in [3]; 15.9 µM in assay [4]; 14 µM in assay [10]; 31.8 µM in assay [5]. The concentration for 50% growth inhibition (GI50) in [6] is 7.42 µM; in assay [7] it was 34.8 µM.
